# STAT1 activator – STAT1 signaling activation; AID 932; activation (% of control), % at 5.5 µM; 200,000 compounds, 2.6% hits; NIH 3T3 STAT1-luciferase reporter, IFN-gamma, luminescence; 100% = IFN-gamma alone, no compound;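 active = activation above the screen-wide mean activation plus 3 SD, cut at about 130% in these data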;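 also: raw ratio to IFN-gamma control signal so 100% means no change and 0% no light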
# Pf gametocyte – inhibitors of late stage P. falciparum gametocyte viability; inhibition, % at 10.9 µM; P. falciparum stage V gametocytes, ATP luminescence, 24 h; 150,000 compounds, 0.065% hits; AID 743093;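 active = inhibition above the mean plus 3 SD of compounds within the control limits, set per campaign, cut at about 38% in these data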;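 also: 0% = DMSO wells and 100% = medium only without gametocytes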
# FLuc inhib CS – inhibits firefly luciferase, flagging false hits in luciferase inhibition screens; P08659; ATPLite firefly luciferase biochemical luminescence, 10 min; inhibition, % at 10 µM; 200,000 compounds, 1.5% hits; AID 1006;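 active = inhibition above about 50% when tested at 10 µM, limit read from the data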
# Target sequence (P08659 whole entry, looked up): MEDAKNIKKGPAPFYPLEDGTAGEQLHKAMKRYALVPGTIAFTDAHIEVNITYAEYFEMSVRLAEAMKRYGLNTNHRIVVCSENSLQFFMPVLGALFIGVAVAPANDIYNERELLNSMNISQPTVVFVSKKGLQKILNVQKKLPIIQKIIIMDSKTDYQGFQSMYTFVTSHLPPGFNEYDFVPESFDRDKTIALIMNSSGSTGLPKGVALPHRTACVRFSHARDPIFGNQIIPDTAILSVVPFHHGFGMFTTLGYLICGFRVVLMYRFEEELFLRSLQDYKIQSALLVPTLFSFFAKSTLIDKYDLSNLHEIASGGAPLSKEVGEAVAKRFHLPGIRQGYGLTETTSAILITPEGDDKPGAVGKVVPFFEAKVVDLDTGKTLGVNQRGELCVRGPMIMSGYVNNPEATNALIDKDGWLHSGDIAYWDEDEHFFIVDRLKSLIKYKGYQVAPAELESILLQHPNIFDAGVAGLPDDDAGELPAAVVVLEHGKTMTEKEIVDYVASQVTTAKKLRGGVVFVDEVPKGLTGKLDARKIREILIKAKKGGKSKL
# APP 5'UTR act – APP 5'UTR luciferase reporter activation; SH-SY5Y APP 5'UTR luciferase reporter, luminescence; zero percent = DMSO vehicle wells; activation, % at 2 µM; 190,000 compounds, 1% hits;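 active = activation above a set limit, based on mean plus 3 SD of controls, cut at about 140% in these data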
# NF-kB expr up – raises NF-kB expression in human neuronal cells; NF-kB reporter expression; stronger effect = higher value; 190,000 compounds, 1.6% hits; fold change at 12.5 µM; AID 1239; in the data active = fold change above about 3.3
# FLuc act counter – firefly luciferase counter-screen for stimulation assays | P08659 | ATPlite luciferase biochemical, luminescence, 10 min; 0 = ATP-free wells, 1 = DMSO control | activation factor at 10 µM | 200,000 tested, under 10 active | AID 1027;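 active = luciferase activation factor, scaled between plate controls, of at least 2 with compound at 10 µM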
#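 Assay system: Luciferase/luciferin detection reagent, cell-free biochemical luciferase assay / Also added: ATP substrate / Schedule: 10 min at ambient temperature / Measured by: luminescence measurement of luciferase light output / Benchmarks: low control with PBS replacing ATP, high control enzyme plus ATP without compound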
# The depositor's hits bear a star; x = no result given. Rows were chosen to be rich in hits. Some 3.5% of all compounds tested hit in one or more screens of this group.
SMILES,STAT1 activator,Pf gametocyte,FLuc inhib CS,APP 5'UTR act,NF-kB expr up,FLuc act counter
COCC(=O)Nc1ccc(S(=O)(=O)Nc2ccccn2)cc1,100,x,-4,2,1.1,1
O=C(O)c1ccc(NC(=O)c2cn(-c3ccccc3)nc2-c2ccccc2)cc1,146*,-5,26,13,0.97,0.7
CN(C1CCCCC1)S(=O)(=O)c1ccc2[nH]c(=O)oc2c1,x,-4,x,x,x,x
Oc1[nH]c2ccccc2c1/C=N/c1nccs1,126,-23,49,34,1.3,0.5
CCCSc1nsc(NC(=O)CCC)n1,131*,10,26,194*,6.4*,0.7
O=C(Nc1ccc(Cl)c(S(=O)(=O)N2CCOCC2)c1)c1ccc(OCC2CCCO2)cc1 (configuration not stated),74,x,5,0,0.99,0.9
Cc1ccc(C(=O)NC2CCc3ccccc3C2=O)cc1 (configuration not stated),141*,-4,62*,156*,3.9*,0.4
CCC(=O)Oc1ccc(-c2cnc3ccccc3n2)cc1,142*,18,64*,175*,6.8*,0.4
CN(C)c1ccc(Nc2nc(-c3cccnc3)cs2)cc1,147*,x,78*,188*,4.3*,0.2
CC(=O)c1cccc(NC(=O)c2ccc(OC3CSC3)cc2)c1,112,2,23,17,2.1,0.8
Clc1ccc(-c2cn3ccccc3n2)cc1,x,-41,x,x,x,x
Cc1ccccc1-c1nc2cc(N)ccc2o1,141*,x,55*,63,4*,0.4
O=C(Cn1ccc2ccccc2c1=O)NCCC(=O)Nc1ccc2c(c1)OCCO2,99,2,-9,-5,0.86,1.1
O=C(COC(=O)c1cccnc1Cl)c1cccc(Cl)c1,114,9,8,-20,1.2,0.9
Cc1cc(N)n(-c2ncnc3scc(-c4ccccc4)c23)n1,95,-13,2,-3,1.1,1
C/C(=N\N1C(=O)c2ccccc2NC1c1ccccc1)c1ccccc1O (configuration not stated),140*,2,-1,105,1.5,1
c1ccc(-c2nnc(-c3ccco3)o2)cc1,138*,-5,18,67,1.7,0.8
Cn1c(/C=C/c2ccccc2)nc2ccccc21,29,7,94*,65,2.1,0.1
O=C1[C@H]2[C@H]3[C@H](O)[C@H](O)C/C(=N\OC[C@@H](O)COCc4ccco4)[C@@H]3CC[C@H]2C(=O)N1c1ccc(F)cc1F,107,x,2,2,1.3,1
N#Cc1cc(-c2ccccc2)c[nH]c1=O,100,9,-3,9,1.1,1
Cc1cccc(N=c2c([N+](=O)[O-])nn(-c3ccc(Cl)cc3)n2O)c1,104,-12,-9,21,1.5,1.1
CCCC(=O)N=C1SC2CS(=O)(=O)CC2N1c1ccc(-c2nc3ccc(C)cc3s2)cc1 (configuration not stated),131*,0,21,125,1.4,0.8
O=C(N/N=C/c1cn(-c2ccccc2)nc1-c1cc2ccccc2o1)c1ccccc1Br,120,11,6,188*,1.9,0.9
O=C(O)CC1(CC(=O)Nc2cc(F)ccc2Cl)CCCCC1,x,-8,x,x,x,x
Cc1ccc(Nc2cc(C)nn2-c2nc(C)cc(C)n2)cc1,95,x,-2,-6,1.1,1
SMILES,STAT1 activator,Pf gametocyte,FLuc inhib CS,APP 5'UTR act,NF-kB expr up,FLuc act counter
CCn1ncc([N+](=O)[O-])c1C(=O)Nc1ccc(C)c(C)c1,x,-8,x,x,x,x
Cc1c(C(c2cccs2)c2c(C)n(C)n(-c3ccccc3)c2=O)c(=O)n(-c2ccccc2)n1C,x,-9,x,x,x,x
COC(=O)N/N=C(\C)c1ccc(Br)cc1,112,-10,9,-16,1.5,0.9
Brc1c(CSc2nc3ccccc3s2)nc2ncccn12,133*,4,24,68,4.5*,0.8
CCN(CC)c1ccc(/C=N/NC(=O)c2c[nH]c3ccccc23)cc1,120,-19,13,17,1.2,0.9
ClCc1csc(-c2ccc(Cl)cc2)n1,104,-3,0,21,1.4,1
COc1ccc(-c2nnc(-c3cccs3)o2)cc1OC,150*,x,30,116,2.8,0.7
COc1cccc(NC(=O)Nc2ccc(C)c(Cl)c2)c1,133*,x,15,55,2,0.8
COc1ccc(-c2nc3ccccc3nc2-c2ccccc2)cc1,96,14,-4,7,0.87,1
COc1ccc(-c2ccc(SCC(=O)Nc3nnc(C)s3)nn2)cc1,120,1,64*,5,1.9,0.4
c1ccc2sc(-c3ccc4c(c3)OCO4)nc2c1,96,x,89*,168*,6.3*,0.1
O=C(NNC(=O)c1cc2ccccc2o1)c1ccc(Cl)cc1,x,-36,x,x,x,x
COc1ccc(/C=N/NC(=O)c2nc(-c3ccccc3)cc(-c3ccccc3)n2)cc1,120,x,11,2,0.43,0.9
COC(=O)c1cc(C(=O)c2cc(F)ccc2O)cn2c(=O)c3c(C)c(C)sc3nc12,x,-21,x,x,x,x
C/C(=N\NC(=O)COc1ccccc1[N+](=O)[O-])c1cccs1,144*,x,19,41,1.9,0.8
CCOC(=O)c1c(C)[nH]c(N=Nc2ccccc2)c1C,127,x,-1,63,3.5*,1
CC1=C(C(=O)OC(C)(C)C)C(c2cccs2)NC(=O)N1 (configuration not stated),92,28,-2,10,1.2,1
Cc1cc2nc(N3C(=O)CNC3=S)sc2cc1C,104,8,82*,91,3.2,0.2
CC(C)[C@H](NC(=O)NCc1ccc(F)cc1)C(=O)O,x,8,x,x,x,x
O=C(Oc1ccccc1O)c1cccc2ccccc12,109,-18,-8,-5,3.5*,1.1
CCCCc1ccc(Nc2ncccc2C#N)cc1,138*,x,25,105,2.4,0.8
COc1ccc(-c2c(-c3cc(OC)cc(OC)c3)n(C)c3ccc(-c4ccc(N(C)C)nc4)cc23)cc1,x,2,x,x,x,x
Cc1ccnc(NC(=O)CCCOc2cc(=O)n(C)c3ccccc23)c1,113,8,-4,13,7.6*,1
C=CC(=O)NC(NC(=O)C=C)c1ccc(Br)cc1,97,19,-2,-1,3.3*,1
COc1ccc(OC)c(-c2csc(NC(=O)c3ccc(OCC4CCCO4)cc3)n2)c1 (configuration not stated),102,5,39,44,0.61,0.6
COC(=O)C1C(=O)/C(=C/N(C)C)C(=O)CC1(C)C (configuration not stated),102,-10,-5,37,6.2*,1.1
COc1ccc(-c2noc(CCCC(=O)N3CCOCC3)n2)cc1,93,-20,-5,-12,x,1.1
CCOC(=O)c1ccc(COC(=O)c2ccc(-c3nnc(-c4ccccc4)o3)cc2)o1,130*,-8,x,44,x,x
C(#Cc1ccccc1)C[N+]1(CC#Cc2cccc3ccccc23)CCOCC1,100,-21,-4,1,0.86,1

# Screening results: PubChem, several laboratories
